Values after ≈ are worked out from the molar mass of the structure shown. Active and inactive are the calls of the source. The calls are words filed in the database; no cut-off is given here. A value given as a limit tells only on which side of the number the result lay.

A short description of test [1]: Inhibition of beta-lactamase CTX-M using nitrocefin as substrate.
Test [2] relates to Escherichia coli. Briefly: Antibacterial activity against Escherichia coli expressing CTX-M-14 beta-lactamase. The test is classed as functional. The gist of the method:
(§1)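 MIC per CLSI broth dilution in Mueller-Hinton medium. Compound dissolved in DMSO and diluted in medium, DMSO kept below 10%. Tested alone against clinical E. coli isolates carrying the named CTX-M enzyme. Values are the average of three independent experiments.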

Test [3] has as its system Escherichia coli. Briefly: Antibacterial activity against Escherichia coli expressing CTX-M-9 beta-lactamase. It counts as functional. A digest of the protocol:
as §1

Test [4] relates to Escherichia coli. Nature of the test: Antibacterial activity against Escherichia coli expressing CTX-M-14 beta-lactamase assessed as potentiation of cefotaxime MIC. The test is classed as functional. The gist of the method: (§2)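 Combination MIC per CLSI in Mueller-Hinton medium against clinical E. coli isolates carrying the named CTX-M enzyme. Inhibitor in DMSO (below 10%) was paired with cefotaxime at a 1:1 β-lactam:inhibitor ratio. Values are the average of three independent experiments.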

For test [5], the system named is Escherichia coli. Nature of the test: Antibacterial activity against Escherichia coli expressing CTX-M-9 beta-lactamase assessed as potentiation of cefotaxime MIC. The test is classed as functional. The gist of the method:
as §2

The subject of test [6] is Escherichia coli. Nature of the test: Antibacterial activity against Escherichia coli expressing CTX-M-9 beta-lactamase assessed as increase of cefotaxime inhibition zone at 15 to 30 ug by disk diffusion assay. The test is classed as functional, organism-based. The gist of the method:
(§3)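 Disk diffusion: bacteria suspended in sterile water to 0.5 McFarland, diluted a further 10-fold and spread on Mueller-Hinton agar. Plates dried 10 min before disks were applied: cefotaxime 30 μg, inhibitor 30 μg, cefotaxime:inhibitor 30:15 or 30:30 μg, or solvent.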
In general terms: Agar diffusion results depend on both activity and mobility in agar.

Test [7] relates to Escherichia coli. Briefly: Antibacterial activity against Escherichia coli expressing CTX-M-9 beta-lactamase assessed as inhibition zone at 15 to 30 ug by disk diffusion assay. The test is classed as functional, organism-based. The gist of the method: as §3

On to `N#Cc1ccc(C(=O)Nc2cccc(-c3nn[nH]n3)c2)cc1`, for which the Ki – broadly, a measure of affinity in units of concentration, obtained from inhibition or displacement – in test [1] is recorded as “Not Active”.

In the case of `Nc1cc(C(=O)Nc2cccc(-c3nnn[nH]3)c2)cc(C(F)(F)F)c1`, the Ki in test [1] (read-out: Ki) was determined as 1 µM.

In the case of `O=C(Nc1cccc(-c2nnn[nH]2)c1)c1cc(O)cc(C(F)(F)F)c1`, in test [1] (read-out: Ki), the Ki stood at 0.63 µM. Still for that read-out and setting: to `CC(=O)c1cccc(C(=O)Nc2cccc(-c3nnn[nH]3)c2)c1` belongs 10.2 µM; to `O=C(Nc1cccc(-c2nnn[nH]2)c1)c1cccc(Cl)c1`, 6.2 µM; to `N#Cc1cc(Br)cc(C(=O)Nc2cccc(-c3nnn[nH]3)c2)c1`, 34.1 µM. With `O=C(Nc1cccc(-c2nnn[nH]2)c1)c1cccc([N+](=O)[O-])c1`, in test [1] (read-out: Ki), the Ki turned out to be 3.8 µM. With `O=C(Nc1cccc(-c2nnn[nH]2)c1)c1cc(F)cc2[nH]cnc12`, in test [1] (read-out: Ki), the Ki turned out to be 2.7 µM. Same read-out and setting: the value for `Cc1cccc(C(=O)Nc2cccc(-c3nnn[nH]3)c2)c1` was 4.5 µM. Regarding `CO/N=C(\C(=O)N[C@@H]1C(=O)N2C(C(=O)O)=C(COC(C)=O)CS[C@H]12)c1csc(N)n1` [CEFOTAXIME], the values for the minimum inhibitory concentration (MIC) in test [2] and in test [3] were 32 µg/mL (≈ 70.3 µM) and 64 µg/mL (≈ 141 µM), respectively. In the case of `O=C(Nc1cccc(-c2nnn[nH]2)c1)c1cc(C(F)(F)F)cc2[nH]cnc12`, the MIC in test [2] and in test [3] was at least 64 µg/mL in each case. Besides, the “fold change (FC)” value in test [4] and in test [5] was 64 in each case. For the same compound, in test [1] (read-out: Ki), the inhibition constant (Ki) worked out at 0.089 µM. Moreover, the “inhibition zone (IZ)” value in test [6] was “Dose-dependent effect”. Further, the “inhibition zone (IZ)” value in test [7] was “inactive”.

Regarding `O=C(Nc1cccc(-c2nnn[nH]2)c1)c1cc(O)cc(Br)c1`, the inhibition constant Ki in test [1] (read-out: Ki) came out at 0.57 µM. Still for that read-out and setting: the value for `O=C(Nc1cccc(-c2nnn[nH]2)c1)c1ccc2[nH]ccc2c1` was 1.9 µM; that for `O=C(Nc1cccc(-c2nnn[nH]2)c1)c1cccc(C2CC2)c1` was 3.1 µM; that for `O=C(Nc1cccc(-c2nnn[nH]2)c1)c1cccc2[nH]ccc12` was 6.6 µM.

Consider `N#Cc1cccc(C(=O)Nc2cccc(-c3nnn[nH]3)c2)c1`, for which, in test [1] (read-out: Ki), the Ki is 7.2 µM. On the same count and under the same terms, to `COC(=O)c1cccc(C(=O)Nc2cccc(-c3nnn[nH]3)c2)c1` belongs 6.9 µM; to `COc1cccc(C(=O)Nc2cccc(-c3nnn[nH]3)c2)c1`, 17.1 µM.

(Values after ChEMBL document CHEMBL2029273, “Structure-based design of potent and ligand-efficient inhibitors of CTX-M class A β-lactamase” (J Med Chem, 2012).)
